Experimental findings from ChEMBL document CHEMBL4765301, “Discovery of novel TNNI3K inhibitor suppresses pyroptosis and apoptosis in murine myocardial infarction injury” (Eur J Med Chem, 2020) are described below.

The term IC50 denotes the midpoint of a concentration-inhibition curve.

Structures are written as SMILES.

The target of experiment [1] is Receptor tyrosine-protein kinase erbB-2 (Homo sapiens) (UniProt P04626). Kind of experiment: Inhibition of recombinant human HER2 (676 to end residues) assessed as residual activity at 1 uM using poly(Glu, Tyr) 4:1 as substrate incubated for 40 mins by [gamma-33P]-ATP scintillation counting based radiometry assay relative to control.
Chain of Receptor tyrosine-protein kinase erbB-2 (Homo sapiens) (P04626 whole entry): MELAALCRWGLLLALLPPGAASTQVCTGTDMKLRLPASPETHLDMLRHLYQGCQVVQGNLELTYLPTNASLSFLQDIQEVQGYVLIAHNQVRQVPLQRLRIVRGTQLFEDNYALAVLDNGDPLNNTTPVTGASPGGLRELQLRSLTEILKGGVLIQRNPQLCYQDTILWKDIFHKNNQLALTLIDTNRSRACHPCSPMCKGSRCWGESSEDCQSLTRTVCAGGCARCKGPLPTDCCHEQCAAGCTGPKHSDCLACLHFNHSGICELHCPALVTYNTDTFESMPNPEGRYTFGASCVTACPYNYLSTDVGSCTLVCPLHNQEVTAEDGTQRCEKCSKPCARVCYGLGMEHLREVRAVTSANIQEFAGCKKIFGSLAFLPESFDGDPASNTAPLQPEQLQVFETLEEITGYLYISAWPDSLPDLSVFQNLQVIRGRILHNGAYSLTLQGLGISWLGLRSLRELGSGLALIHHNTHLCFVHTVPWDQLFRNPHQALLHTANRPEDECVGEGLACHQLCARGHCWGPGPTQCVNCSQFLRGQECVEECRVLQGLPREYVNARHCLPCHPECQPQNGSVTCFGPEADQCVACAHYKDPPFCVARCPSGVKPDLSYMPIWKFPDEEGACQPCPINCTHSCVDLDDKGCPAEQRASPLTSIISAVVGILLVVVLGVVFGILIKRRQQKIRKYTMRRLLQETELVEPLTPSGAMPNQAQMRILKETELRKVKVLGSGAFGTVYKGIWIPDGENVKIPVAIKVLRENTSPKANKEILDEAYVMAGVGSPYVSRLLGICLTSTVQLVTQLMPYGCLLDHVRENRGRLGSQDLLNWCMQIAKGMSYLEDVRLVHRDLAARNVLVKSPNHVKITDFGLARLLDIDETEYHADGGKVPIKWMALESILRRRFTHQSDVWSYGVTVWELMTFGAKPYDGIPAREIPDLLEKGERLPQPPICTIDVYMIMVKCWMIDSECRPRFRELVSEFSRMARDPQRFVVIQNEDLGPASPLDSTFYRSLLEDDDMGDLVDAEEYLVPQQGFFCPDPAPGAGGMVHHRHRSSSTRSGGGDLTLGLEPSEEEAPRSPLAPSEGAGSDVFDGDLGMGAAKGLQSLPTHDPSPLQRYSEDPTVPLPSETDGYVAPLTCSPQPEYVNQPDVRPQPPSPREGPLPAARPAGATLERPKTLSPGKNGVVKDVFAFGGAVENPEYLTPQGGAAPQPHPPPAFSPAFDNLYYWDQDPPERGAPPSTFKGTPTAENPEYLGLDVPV
Experiment [2] concerns H9c2. Kind of experiment: Cytoprotective activity against OGD-induced cell death in rat H9c2 cells assessed as cell viability at 1 uM incubated for 24 hrs by MTT assay (reference value: 42.08 to 49.11 %). It is filed as functional. As to conditions: read-out: Activity. A general note: Tetrazolium assays rely on reduction of a dye to a coloured formazan, in cell work by metabolically active cells.

Experiment [3] deals with Vascular endothelial growth factor receptor 1 (Homo sapiens) (UniProt P17948). The experiment in a line: Inhibition of recombinant human FLT1 (783 to end residues) assessed as residual activity at 1 uM using KKKSPGEYVNIEFG as substrate incubated for 40 mins by [gamma-33P]-ATP scintillation counting based radiometry assay relative to control.
Chain of Vascular endothelial growth factor receptor 1 (Homo sapiens) (P17948 whole entry): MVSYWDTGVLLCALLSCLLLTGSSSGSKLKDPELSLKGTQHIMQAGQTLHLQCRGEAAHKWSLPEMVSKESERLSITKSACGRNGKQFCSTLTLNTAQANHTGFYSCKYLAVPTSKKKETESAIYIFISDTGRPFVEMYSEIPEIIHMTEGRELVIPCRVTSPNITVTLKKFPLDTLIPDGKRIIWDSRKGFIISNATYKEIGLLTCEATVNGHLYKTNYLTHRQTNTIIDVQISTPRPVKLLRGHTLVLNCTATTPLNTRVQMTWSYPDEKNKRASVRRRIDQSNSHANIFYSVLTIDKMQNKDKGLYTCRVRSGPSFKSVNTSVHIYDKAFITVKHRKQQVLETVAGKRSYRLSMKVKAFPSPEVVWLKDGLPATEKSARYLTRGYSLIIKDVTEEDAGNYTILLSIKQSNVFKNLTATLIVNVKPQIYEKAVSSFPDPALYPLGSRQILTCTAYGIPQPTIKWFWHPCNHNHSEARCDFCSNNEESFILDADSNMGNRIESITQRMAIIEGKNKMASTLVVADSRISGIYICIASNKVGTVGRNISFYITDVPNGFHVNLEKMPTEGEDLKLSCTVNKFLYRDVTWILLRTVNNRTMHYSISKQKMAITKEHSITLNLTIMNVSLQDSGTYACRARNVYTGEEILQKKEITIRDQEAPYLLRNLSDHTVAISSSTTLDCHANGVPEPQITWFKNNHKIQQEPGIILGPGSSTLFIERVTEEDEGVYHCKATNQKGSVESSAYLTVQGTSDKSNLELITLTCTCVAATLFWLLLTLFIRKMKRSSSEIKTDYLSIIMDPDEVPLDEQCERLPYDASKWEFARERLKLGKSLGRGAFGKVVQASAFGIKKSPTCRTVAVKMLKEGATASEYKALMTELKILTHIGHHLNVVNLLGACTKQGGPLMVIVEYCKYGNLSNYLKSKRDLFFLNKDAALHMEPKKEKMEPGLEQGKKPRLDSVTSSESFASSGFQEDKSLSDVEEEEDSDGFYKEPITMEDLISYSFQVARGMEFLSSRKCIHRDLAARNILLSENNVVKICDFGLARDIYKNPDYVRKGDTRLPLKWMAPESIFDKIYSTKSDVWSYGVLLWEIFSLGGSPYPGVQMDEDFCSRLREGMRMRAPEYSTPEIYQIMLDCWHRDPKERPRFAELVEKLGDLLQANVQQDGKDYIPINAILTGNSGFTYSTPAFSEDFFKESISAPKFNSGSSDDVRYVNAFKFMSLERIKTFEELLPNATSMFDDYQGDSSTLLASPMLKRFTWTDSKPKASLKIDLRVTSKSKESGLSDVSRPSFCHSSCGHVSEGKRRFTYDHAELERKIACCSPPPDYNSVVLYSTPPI
Experiment [4] concerns the target T1, Serine/threonine-protein kinase TNNI3K (Homo sapiens) (UniProt Q59H18).
T1 sequence (whole entry): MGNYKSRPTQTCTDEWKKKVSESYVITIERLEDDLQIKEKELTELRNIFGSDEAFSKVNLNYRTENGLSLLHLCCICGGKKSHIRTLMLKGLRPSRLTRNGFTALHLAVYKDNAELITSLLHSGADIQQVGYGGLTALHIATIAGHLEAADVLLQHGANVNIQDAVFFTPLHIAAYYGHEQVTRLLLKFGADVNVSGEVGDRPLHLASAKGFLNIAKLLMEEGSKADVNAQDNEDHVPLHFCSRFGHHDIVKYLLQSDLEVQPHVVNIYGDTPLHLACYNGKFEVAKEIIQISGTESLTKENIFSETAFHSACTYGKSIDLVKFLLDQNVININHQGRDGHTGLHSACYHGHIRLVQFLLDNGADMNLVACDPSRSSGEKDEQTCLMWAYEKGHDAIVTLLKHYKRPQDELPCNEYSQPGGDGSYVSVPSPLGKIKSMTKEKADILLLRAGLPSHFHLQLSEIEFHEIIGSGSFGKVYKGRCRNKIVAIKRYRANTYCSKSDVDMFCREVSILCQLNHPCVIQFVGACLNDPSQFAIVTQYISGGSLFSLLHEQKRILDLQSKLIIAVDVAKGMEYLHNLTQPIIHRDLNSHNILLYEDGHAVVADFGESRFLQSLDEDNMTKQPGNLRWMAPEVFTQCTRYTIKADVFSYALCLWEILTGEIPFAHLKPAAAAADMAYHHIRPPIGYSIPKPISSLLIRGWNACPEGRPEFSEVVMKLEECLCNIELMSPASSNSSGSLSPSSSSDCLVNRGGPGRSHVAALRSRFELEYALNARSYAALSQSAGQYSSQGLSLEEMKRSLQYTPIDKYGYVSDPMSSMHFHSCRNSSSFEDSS
Kind of experiment: Inhibition of TNNI3K (unknown origin) assessed as residual activity at 1 uM using biotinylated CTnI as substrate by HTRF analysis relative to control. The procedure, abridged: (§1)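 TNNI3K was assayed by HTRF using a GST-tagged TNNI3K kinase domain and a biotinylated cardiac troponin I substrate peptide, followed by the two HTRF detection reagents. Compounds were screened at 1.0 µM, then IC50s were determined.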
Background: TR-FRET usually uses a lanthanide donor and a delayed reading to cut background.

In experiment [5] the target is T2, Serine/threonine-protein kinase TNNI3K (Homo sapiens, UniProt Q59H18).
T2 sequence (Q59H18 whole entry): T1 sequence (whole entry)
The experiment in a line: Inhibition of TNNI3K (unknown origin) using biotinylated CTnI as substrate by HTRF analysis. In a few lines: as §1

Experiment [6] addresses Vascular endothelial growth factor receptor 2 (Homo sapiens) (UniProt P35968). The experiment in a line: Inhibition of recombinant human KDR (790 to end residues) assessed as residual activity at 1 uM using myelin basic protein as substrate incubated for 40 mins by [gamma-33P]-ATP scintillation counting based radiometry assay relative to control.
Experiment [7] deals with H9c2. Kind of experiment: Cytoprotective activity against OGD-induced cell death in rat H9c2 cells assessed as cell viability at 10 uM incubated for 24 hrs by MTT assay (reference value: 42.08 to 49.11 %). It is filed as functional. As to conditions: read-out: Activity.
For experiment [8], the target named is Epidermal growth factor receptor (Homo sapiens) (UniProt P00533). The experiment in a line: Inhibition of recombinant human EGFR (696 to end residues) assessed as residual activity at 1 uM using poly(Glu, Tyr) 4:1 as substrate incubated for 40 mins by [gamma-33P]-ATP scintillation counting based radiometry assay relative to control.

Chain of Vascular endothelial growth factor receptor 2 (Homo sapiens) (P35968 whole entry): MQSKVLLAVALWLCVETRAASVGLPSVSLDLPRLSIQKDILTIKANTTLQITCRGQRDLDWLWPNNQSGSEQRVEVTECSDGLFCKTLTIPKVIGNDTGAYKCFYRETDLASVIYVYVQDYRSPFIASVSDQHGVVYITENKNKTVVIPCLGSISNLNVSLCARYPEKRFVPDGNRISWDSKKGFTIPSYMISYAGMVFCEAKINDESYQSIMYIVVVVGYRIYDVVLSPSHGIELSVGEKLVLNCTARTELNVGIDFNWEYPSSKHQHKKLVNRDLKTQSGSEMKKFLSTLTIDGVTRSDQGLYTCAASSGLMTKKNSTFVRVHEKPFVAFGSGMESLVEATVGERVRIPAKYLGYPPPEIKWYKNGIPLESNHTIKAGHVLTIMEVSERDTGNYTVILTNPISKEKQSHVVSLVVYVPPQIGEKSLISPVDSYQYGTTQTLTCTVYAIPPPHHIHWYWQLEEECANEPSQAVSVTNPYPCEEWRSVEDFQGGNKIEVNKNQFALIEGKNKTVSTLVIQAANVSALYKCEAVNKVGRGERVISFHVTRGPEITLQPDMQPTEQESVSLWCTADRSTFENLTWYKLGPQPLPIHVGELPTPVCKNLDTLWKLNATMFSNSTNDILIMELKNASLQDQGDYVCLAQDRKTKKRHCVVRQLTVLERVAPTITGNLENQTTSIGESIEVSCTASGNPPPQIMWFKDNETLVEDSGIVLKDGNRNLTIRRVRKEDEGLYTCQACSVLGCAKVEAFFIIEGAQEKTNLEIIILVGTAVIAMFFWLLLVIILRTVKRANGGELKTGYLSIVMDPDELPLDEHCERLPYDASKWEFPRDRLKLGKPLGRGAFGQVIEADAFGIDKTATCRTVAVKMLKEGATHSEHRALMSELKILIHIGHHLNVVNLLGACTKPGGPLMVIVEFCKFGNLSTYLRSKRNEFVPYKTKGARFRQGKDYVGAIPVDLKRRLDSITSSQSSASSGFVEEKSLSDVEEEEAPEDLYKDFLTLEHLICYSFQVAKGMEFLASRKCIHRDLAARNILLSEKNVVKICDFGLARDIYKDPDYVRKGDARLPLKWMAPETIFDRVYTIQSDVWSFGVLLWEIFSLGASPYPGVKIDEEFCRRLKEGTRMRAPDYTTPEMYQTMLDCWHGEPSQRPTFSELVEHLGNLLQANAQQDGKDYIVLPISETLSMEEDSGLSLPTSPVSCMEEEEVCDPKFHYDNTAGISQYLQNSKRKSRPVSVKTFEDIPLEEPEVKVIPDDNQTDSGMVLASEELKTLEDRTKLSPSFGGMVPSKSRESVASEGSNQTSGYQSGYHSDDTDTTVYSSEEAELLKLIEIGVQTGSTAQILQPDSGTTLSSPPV

Take `CN(C)c1ccc(Nc2ncnc3sc4c(c23)CCNC4)cc1NC(=O)c1ccncc1`: the Activity came to 109% in experiment [1]; 103% in experiment [3]; 39% in experiment [4]; 92% in experiment [6]; 90% in experiment [8]. Further, the viability at 1 µM with H9c2 [2] was found to be 53%. In experiment [5], this compound gave an IC50 of 960 nM. Also, the viability at 10 µM with H9c2 [7] is 68.1%.

Consider `CN(C)CCCN1CCc2c(sc3ncnc(Nc4ccc(N(C)C)c(NC(=O)c5cccs5)c4)c23)C1`, for which the Activity was determined as 102% in experiment [1]; 98% in experiment [3]; 33% in experiment [4]; 81% in experiment [6]; 86% in experiment [8]. For the same compound, in the experiment with H9c2 [2], the viability at 1 µM came to 58.5%. This compound showed an IC50 in experiment [5] of 570 nM. Besides, in the experiment with H9c2 [7], the viability at 10 µM is 78.5%.

Take `CN(C)c1ccc(Nc2ncnc3sc4c(c23)CCNC4)cc1NC(=O)c1ccco1`: the Activity in experiment [1] was 91%; in experiment [3], 96%; in experiment [4], 35%; in experiment [6], 92%; in experiment [8] it was 100%. Further, in the experiment with H9c2 [2], the viability at 1 µM came to 54.1%. In addition, the IC50 in experiment [5] was found to be 730 nM. The viability at 10 µM with H9c2 [7] was found to be 71%.

For the compound `Cc1ccc(C(=O)Nc2cc(Nc3ncnc4sc5c(c34)CCNC5)ccc2N(C)C)cc1`, the Activity stood at 92% in experiment [1]; 96% in experiment [3]; 78% in experiment [4]; 95% in experiment [6]; 108% in experiment [8].

Consider `CN(C)c1ccc(Nc2ncnc3sc4c(c23)CCN(C(=O)c2ccncc2)C4)cc1NC(=O)c1ccco1`, for which the Activity came to 116% in experiment [1]; 109% in experiment [3]; 35% in experiment [4]; 92% in experiment [6]; 107% in experiment [8]. In addition, in the experiment on H9c2 [2], the viability at 1 µM is 49.1%. For the same compound, the IC50 in experiment [5] was 980 nM. For the same compound, the viability at 10 µM in the experiment on H9c2 [7] came to 70.7%.

`CN(C)c1ccc(Nc2ncnc3sc4c(c23)CCNC4)cc1NC(=O)c1cccc2ccccc12`: the Activity is 90% in experiment [1]; 105% in experiment [3]; 71% in experiment [4]; 88% in experiment [6]; 110% in experiment [8].

Consider `CN1CCc2c(sc3ncnc(Nc4ccc(N(C)C)c(NC(=O)c5cccc6ccccc56)c4)c23)C1`, for which the Activity in experiment [1] came out at 96%; in experiment [3], 101%; in experiment [4] it was 77%; in experiment [6] it was 87%; in experiment [8] it was 98%.

Turning to `CN(C)c1ccc(Nc2ncnc3sc4c(c23)CCN(C(=O)c2ncccn2)C4)cc1NC(=O)c1ccco1`, the Activity in experiment [1] came out at 98%; in experiment [3], 101%; in experiment [4], 54%; in experiment [6], 81%; in experiment [8], 82%.

`CN(C)c1ccc(Nc2ncnc3sc4c(c23)CCN(C(=O)c2cccnc2)C4)cc1NC(=O)c1ccco1`: the Activity in experiment [1] was 101%; in experiment [3], 89%; in experiment [4], 41%; in experiment [6], 93%; in experiment [8] it was 110%.

As to `CCC(=O)Nc1cc(Nc2ncnc3sc4c(c23)CCN(CC)C4)ccc1N(C)C`, the Activity in experiment [1] was 90%; in experiment [3], 109%; in experiment [4] it was 53%; in experiment [6] it was 80%; in experiment [8], 93%.

Regarding `CN1CCc2c(sc3ncnc(Nc4ccc(N(C)C)c(NC(=O)c5cccnc5)c4)c23)C1`, the Activity in experiment [1] is 93%; in experiment [3], 103%; in experiment [4], 47%; in experiment [6], 94%; in experiment [8], 105%.

On to `CN(C)c1ccc(Nc2ncnc3sc4c(c23)CCN(C(=O)c2ncccn2)C4)cc1NC(=O)c1cccs1`, for which the Activity in experiment [1] was found to be 112%; in experiment [3] it was 104%; in experiment [4] it was 49%; in experiment [6] it was 86%; in experiment [8], 92%.

On to `CN(C)c1ccc(Nc2ncnc3sc4c(c23)CCNC4)cc1NC(=O)c1cccs1`, for which the Activity in experiment [1] stood at 106%; in experiment [3], 101%; in experiment [4], 38%; in experiment [6], 95%; in experiment [8] it was 93%. In addition, the viability at 1 µM in the experiment with H9c2 [2] was found to be 56.9%. In experiment [5], this compound had an IC50 of 780 nM. Moreover, the viability at 10 µM with H9c2 [7] is 75.9%.

With `CCC(=O)Nc1cc(Nc2ncnc3sc4c(c23)CCN(C)C4)ccc1N(C)C`, the Activity in experiment [1] is 109%; in experiment [3], 95%; in experiment [4] it was 49%; in experiment [6] it was 82%; in experiment [8] it was 99%.

In the case of `CN1CCN(CCCN2CCc3c(sc4ncnc(Nc5ccc(N(C)C)c(NC(=O)c6cccs6)c5)c34)C2)CC1`, the Activity in experiment [1] was 103%; in experiment [3], 98%; in experiment [4] it was 38%; in experiment [6], 93%; in experiment [8], 86%. Moreover, the viability at 1 µM in the experiment on H9c2 [2] came out at 69.1%. The compound further showed a half-maximal inhibitory concentration (IC50) in experiment [5] of 330 nM. The viability at 10 µM in the experiment with H9c2 [7] was found to be 81.8%.

On to `CN1CCc2c(sc3ncnc(Nc4ccc(N(C)C)c(NC(=O)c5ccco5)c4)c23)C1`, for which the Activity in experiment [1] was determined as 95%; in experiment [3], 105%; in experiment [4] it was 37%; in experiment [6] it was 89%; in experiment [8], 93%. For the same compound, the viability at 1 µM in the experiment on H9c2 [2] was found to be 59.6%. The same compound came in with an IC50 in experiment [5] of 560 nM. Further, the viability at 10 µM in the experiment with H9c2 [7] was 85.6%.

Consider `CCC(=O)Nc1cc(Nc2ncnc3sc4c(c23)CCN(CCCN2CCOCC2)C4)ccc1N(C)C`, for which the Activity in experiment [1] was found to be 108%; in experiment [3], 90%; in experiment [4], 37%; in experiment [6], 86%; in experiment [8], 105%. In the experiment on H9c2 [2], the viability at 1 µM was 62.4%. Moreover, the half-inhibitory concentration (IC50) in experiment [5] stood at 480 nM. Besides, the viability at 10 µM in the experiment on H9c2 [7] was 82.2%.

In the case of `CN(C)c1ccc(Nc2ncnc3sc4c(c23)CCN(C(=O)c2ccccn2)C4)cc1NC(=O)c1ccco1`, the Activity in experiment [1] is 89%; in experiment [3] it was 86%; in experiment [4], 39%; in experiment [6], 77%; in experiment [8] it was 104%. Also, the viability at 1 µM with H9c2 [2] is 54.3%. In experiment [5], the IC50 came out at 820 nM. The viability at 10 µM with H9c2 [7] was determined as 70.9%.

With `CCC(=O)Nc1cc(Nc2ncnc3sc4c(c23)CCN(C(=O)c2ccc(C(F)(F)F)cc2)C4)ccc1N(C)C`, the Activity in experiment [1] was 103%; in experiment [3] it was 109%; in experiment [4] it was 41%; in experiment [6], 95%; in experiment [8], 107%.

As for `CN1CCN(CCCN2CCc3c(sc4ncnc(Nc5ccc(N(C)C)c(NC(=O)c6ccco6)c5)c34)C2)CC1`, the Activity came out at 107% in experiment [1]; 100% in experiment [3]; 33% in experiment [4]; 88% in experiment [6]; 90% in experiment [8]. In addition, the viability at 1 µM in the experiment with H9c2 [2] is 61.1%. Moreover, in experiment [5], half-maximal inhibition (IC50) was put at 640 nM. The viability at 10 µM in the experiment with H9c2 [7] came to 79.9%.
